Data as given in ChEMBL document CHEMBL3611971, “Multifunctional novel Diallyl disulfide (DADS) derivatives with β-amyloid-reducing, cholinergic, antioxidant and metal chelating properties for the treatment of Alzheimer's disease” (Bioorg Med Chem, 2015).

Target: Acetylcholinesterase (Electrophorus electricus, UniProt O42275)
Assay: Inhibition of electric eel AChE using DTNB as substrate incubated for 5 mins prior to substrate addition measured after 2 mins by Ellman's method
Settings: not given

Acetylcholinesterase, sequence (O42275 whole entry): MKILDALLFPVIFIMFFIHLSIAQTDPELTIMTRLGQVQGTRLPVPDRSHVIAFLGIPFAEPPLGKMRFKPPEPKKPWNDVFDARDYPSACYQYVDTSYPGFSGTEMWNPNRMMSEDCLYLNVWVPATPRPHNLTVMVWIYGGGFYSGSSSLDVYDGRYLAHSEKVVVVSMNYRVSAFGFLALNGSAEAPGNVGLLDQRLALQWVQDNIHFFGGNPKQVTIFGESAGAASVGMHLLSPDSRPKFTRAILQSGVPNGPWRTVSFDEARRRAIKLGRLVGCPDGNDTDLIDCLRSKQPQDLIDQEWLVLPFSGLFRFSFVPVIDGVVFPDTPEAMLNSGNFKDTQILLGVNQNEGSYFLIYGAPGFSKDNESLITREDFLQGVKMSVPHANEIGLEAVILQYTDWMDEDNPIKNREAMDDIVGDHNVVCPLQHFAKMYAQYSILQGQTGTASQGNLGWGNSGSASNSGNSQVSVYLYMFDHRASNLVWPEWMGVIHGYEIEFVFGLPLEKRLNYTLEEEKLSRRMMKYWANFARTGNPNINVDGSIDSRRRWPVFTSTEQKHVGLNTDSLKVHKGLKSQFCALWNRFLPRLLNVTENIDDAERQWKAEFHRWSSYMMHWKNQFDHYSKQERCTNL

SMILES | IC50
O=C(/C=C/c1ccc(Cl)cc1)SSC(=O)/C=C/c1ccc(Cl)cc1 | 0.51 µM
O=C(/C=C/c1ccc(Br)cc1)SSC(=O)/C=C/c1ccc(Br)cc1 | 0.34 µM
Brc1ccc(/C=C/CSSC/C=C/c2ccc(Br)cc2)cc1 | 20.9 µM
Clc1cc(Cl)cc(/C=C/CSSC/C=C/c2cc(Cl)cc(Cl)c2)c1 | 64.6 µM
Clc1cccc(/C=C/CSSC/C=C/c2cccc(Cl)c2)c1 | 44.2 µM
Fc1ccccc1/C=C/CSSC/C=C/c1ccccc1F | 48.7 µM
Brc1cccc(/C=C/CSSC/C=C/c2cccc(Br)c2)c1 | 23.7 µM
O=C(/C=C/c1ccc(F)cc1)SSC(=O)/C=C/c1ccc(F)cc1 | 0.45 µM
Fc1cccc(F)c1/C=C/CSSC/C=C/c1c(F)cccc1F | 42.3 µM
COc1ccc(/C=C/C(=O)SSC(=O)/C=C/c2ccc(OC)cc2OC)c(OC)c1 | 0.142 µM

Target: Cholinesterase (Equus caballus, UniProt P81908)
Sequence (P81908 whole entry): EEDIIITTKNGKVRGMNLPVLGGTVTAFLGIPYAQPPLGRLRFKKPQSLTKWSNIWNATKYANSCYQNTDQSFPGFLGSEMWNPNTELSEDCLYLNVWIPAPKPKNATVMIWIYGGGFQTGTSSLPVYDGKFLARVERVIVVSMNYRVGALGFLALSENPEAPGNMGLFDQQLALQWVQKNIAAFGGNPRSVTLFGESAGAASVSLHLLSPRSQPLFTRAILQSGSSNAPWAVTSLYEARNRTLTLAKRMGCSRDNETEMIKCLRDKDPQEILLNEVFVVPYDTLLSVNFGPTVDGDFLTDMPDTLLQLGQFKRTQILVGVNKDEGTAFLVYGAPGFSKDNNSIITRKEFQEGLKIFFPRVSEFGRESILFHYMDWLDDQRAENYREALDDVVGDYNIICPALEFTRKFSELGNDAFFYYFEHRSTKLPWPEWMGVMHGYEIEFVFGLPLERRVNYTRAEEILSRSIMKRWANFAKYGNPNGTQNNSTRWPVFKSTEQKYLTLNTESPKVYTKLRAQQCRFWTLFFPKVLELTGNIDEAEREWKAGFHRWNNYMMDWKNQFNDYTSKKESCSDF
Assay: Inhibition of equine serum BuChE using DTNB as substrate incubated for 5 mins prior to substrate addition measured after 2 mins by Ellman's method
Settings: not given

SMILES | IC50
O=C(/C=C/c1ccc(Cl)cc1)SSC(=O)/C=C/c1ccc(Cl)cc1 | 35.6 µM
O=C(/C=C/c1ccc(Br)cc1)SSC(=O)/C=C/c1ccc(Br)cc1 | 37.2 µM
Brc1ccc(/C=C/CSSC/C=C/c2ccc(Br)cc2)cc1 | 72.5 µM
Clc1cc(Cl)cc(/C=C/CSSC/C=C/c2cc(Cl)cc(Cl)c2)c1 | > 100 µM
Clc1cccc(/C=C/CSSC/C=C/c2cccc(Cl)c2)c1 | > 100 µM
Fc1ccccc1/C=C/CSSC/C=C/c1ccccc1F | > 100 µM
Brc1cccc(/C=C/CSSC/C=C/c2cccc(Br)c2)c1 | 75.4 µM
O=C(/C=C/c1ccc(F)cc1)SSC(=O)/C=C/c1ccc(F)cc1 | 32.4 µM
Fc1cccc(F)c1/C=C/CSSC/C=C/c1c(F)cccc1F | > 100 µM
COc1ccc(/C=C/C(=O)SSC(=O)/C=C/c2ccc(OC)cc2OC)c(OC)c1 | 14.9 µM

Tested on: not listed separately
Assay: Metal chelating activity of the compound assessed as reduction of Cu2+-induced amyloid beta (1 to 42) (unknown origin) aggregation at 50 uM after 24 hrs by thioflavin-T-based fluorescence assay relative to control
Type: physicochemical
Settings: not given
Procedure, shortened: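 Aβ1–42 was HFIP-treated, dried, and held as DMSO stock. Diluted in […] (pH 6.6) with […]; 25 μM peptide incubated with or without 25 μM Cu2+ and 50 μM compound, 37 °C, 24 h.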

inhibition (INH) | SMILES
65.9% | COc1cc(/C=C/C(=O)CC(=O)/C=C/c2ccc(O)c(OC)c2)ccc1O [CURCUMIN]

Tested on: not listed separately
Assay: Metal chelating activity of the compound assessed as reduction of Cu2+-amyloid beta (1 to 42)-complex induced H2O2 production from ascorbate at 800 nM after 30 mins by HRP/Amplex Red assay relative to control
Type: physicochemical
Design: scale not given: the % may be the effect or the level left
Settings: 0.5 h, 0.8 µM
Procedure, shortened: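 Per well, in phosphate buffer (100 μL): CuCl2 400 nM, Aβ 200 nM, chelator 800 nM (1% v/v DMSO) and sodium ascorbate 10 mM, held 30 min at room temperature. Working solution with Amplex Red and HRP then added for another 30 min at room temperature. Fluorescence ex/em 530/590 nm. At least three measurements.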

Activity | SMILES
> 80% | O=C(O)CN(CCN(CC(=O)O)CC(=O)O)CC(=O)O [EDETIC ACID]

Target: Amyloid-beta precursor protein (Homo sapiens) (UniProt P05067)
Sequence (P05067 whole entry): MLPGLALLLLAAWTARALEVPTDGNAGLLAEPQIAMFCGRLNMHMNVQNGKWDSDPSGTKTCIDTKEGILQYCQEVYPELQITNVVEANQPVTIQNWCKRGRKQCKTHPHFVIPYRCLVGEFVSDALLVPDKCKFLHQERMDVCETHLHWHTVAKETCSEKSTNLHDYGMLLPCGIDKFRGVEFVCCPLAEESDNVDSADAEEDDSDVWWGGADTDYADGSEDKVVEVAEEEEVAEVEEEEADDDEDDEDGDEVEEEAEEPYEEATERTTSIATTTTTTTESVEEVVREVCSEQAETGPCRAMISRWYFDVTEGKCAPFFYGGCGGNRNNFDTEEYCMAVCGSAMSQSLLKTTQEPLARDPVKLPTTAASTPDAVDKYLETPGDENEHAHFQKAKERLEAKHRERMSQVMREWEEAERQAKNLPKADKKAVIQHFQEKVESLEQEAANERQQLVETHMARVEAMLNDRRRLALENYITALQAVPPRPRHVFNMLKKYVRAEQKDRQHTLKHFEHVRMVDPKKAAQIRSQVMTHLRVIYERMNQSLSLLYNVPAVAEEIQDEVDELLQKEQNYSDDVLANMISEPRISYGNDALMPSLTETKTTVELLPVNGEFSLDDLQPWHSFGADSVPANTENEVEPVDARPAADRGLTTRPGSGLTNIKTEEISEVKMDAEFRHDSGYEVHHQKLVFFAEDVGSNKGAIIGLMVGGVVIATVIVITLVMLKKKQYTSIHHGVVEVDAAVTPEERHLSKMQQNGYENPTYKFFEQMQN
Settings: at 25 µM

SMILES | inhibition
O=C(/C=C/c1ccc(Cl)cc1)SSC(=O)/C=C/c1ccc(Cl)cc1 | 65.6%
O=C(/C=C/c1ccc(Br)cc1)SSC(=O)/C=C/c1ccc(Br)cc1 | 52.2%
Brc1ccc(/C=C/CSSC/C=C/c2ccc(Br)cc2)cc1 | 37.5%
Clc1cc(Cl)cc(/C=C/CSSC/C=C/c2cc(Cl)cc(Cl)c2)c1 | 47.5%
Clc1cccc(/C=C/CSSC/C=C/c2cccc(Cl)c2)c1 | 52.4%
Fc1ccccc1/C=C/CSSC/C=C/c1ccccc1F | 33.5%
Brc1cccc(/C=C/CSSC/C=C/c2cccc(Br)c2)c1 | 39.4%
O=C(/C=C/c1ccc(F)cc1)SSC(=O)/C=C/c1ccc(F)cc1 | 62.4%
Fc1cccc(F)c1/C=C/CSSC/C=C/c1c(F)cccc1F | 39.5%
COc1ccc(/C=C/C(=O)SSC(=O)/C=C/c2ccc(OC)cc2OC)c(OC)c1 | 69%
